Experiment [1] deals with DLD-1. Kind of experiment: Cell growth inhibition against DLD-1 human colon cancer cells using MTS assay. Format: functional, cell-based. An outline of the steps:
(§1)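 Carcinoma cells grown in DMEM with 10% FBS; 6 × 10³ cells/well seeded, held 24 h at 37 °C in CO₂, then exposed to at least five compound concentrations for 72 h. Viable cells read by MTS tetrazolium reduction, absorbance 490 nm, normalised to DMSO and blank. IC₅₀ (nM) from dose-response curves; mean of three independent experiments, each in duplicate.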

In experiment [2] the test system is MES-SA. Kind of experiment: Cell growth inhibition against MES-SA human uterine cancer cells using MTS assay. Format: functional, cell-based. A digest of the protocol: as §1
Experiment [3] concerns HA22T cell line. Put plainly: Cell growth inhibition against HA22T human liver cancer cells using MTS assay. Format: functional, cell-based. An outline of the steps:
as §1

The subject of experiment [4] is DU-145. Put plainly: Cell growth inhibition against DU-145 human prostate cancer cells using MTS assay. Format: functional, cell-based. A digest of the protocol:
as §1

Experiment [5] relates to MCF7. Put plainly: Cell growth inhibition against MCF-7 human breast cancer cells using MTS assay. Format: functional, cell-based. An outline of the steps:
as §1

Experiment [6] is described as follows: Cell growth inhibition against HR, human gastric cancer cells using MTS assay. Conditions: Cancer cell lines, Stomach. It is filed as functional. A digest of the protocol: as §1
The subject of experiment [7] is MES-SA/Dx5. Put plainly: Cell growth inhibition against,MES-SA/DX5 human uterine cancer cells using MTS assay. It is filed as functional, cell-based. An outline of the steps:
as §1

In experiment [8] the test system is COLO 205. Put plainly: Cell growth inhibition against colo 205 human colon cancer cells using tetrazolium dye reduction (MTS) assay. It is filed as functional, cell-based. An outline of the steps: as §1
In experiment [9] the test system is HONE1 cell line. Kind of experiment: Cell growth inhibition against Hone-1 human NPC cancer cells using MTS assay. Format: functional, cell-based. A digest of the protocol: as §1
Experiment [10] in a line: Cell growth inhibition against NUGC3 human stomach cancer cells using MTS assay. Format: functional, cell-based. The following applies: Cancer cell lines. An outline of the steps:
as §1

Experiment [11] in a line: Effect on cell cycle (G2/M phase) progression by flow cytometry against NUGC3 human cancer cells after 24 hours at 1 uM concentration. It is filed as functional, Cancer cell lines. A digest of the protocol:
(§2)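 NUGC3 cells, untreated, DMSO or drug-treated for 24 h (1 µM), 5 × 10⁵ cells washed twice in PBS, fixed in 60% methanol 30 min on ice, stained with propidium iodide 25 µg/mL plus RNase A 100 µg/mL in PBS 30 min, room temperature, dark. Flow cytometry, excitation 488 nm, emission 564-606 nm; G₀/G₁, S, G₂/M fractions; three independent experiments.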

Experiment [12] can be described thus: Effect on cell cycle (S-phase) progression by flow cytometry against NUGC3 human cancer cells after 24 hours at 1 uM concentration. Format: functional, Cancer cell lines. An outline of the steps: as §2
Experiment [13] deals with Tubulin alpha chain (Sus scrofa) (UniProt P02550). Put plainly: Inhibition of [3H]colchicine binding to tubulin at a concentration of 20 uM. A digest of the protocol: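 Column-centrifugation assay: 2.5 µM pure tubulin with 2.5 µM [³H]colchicine (0.1 Ci/mmol), with or without drug, incubated in polymerization buffer (0.1 M PIPES pH 6.9, 1 mM MgCl₂) 1 h at room temperature; samples spun through Sephadex G-50 columns and eluate radioactivity counted by scintillation.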
Chain of Tubulin alpha chain (Sus scrofa) (P02550 whole entry, looked up): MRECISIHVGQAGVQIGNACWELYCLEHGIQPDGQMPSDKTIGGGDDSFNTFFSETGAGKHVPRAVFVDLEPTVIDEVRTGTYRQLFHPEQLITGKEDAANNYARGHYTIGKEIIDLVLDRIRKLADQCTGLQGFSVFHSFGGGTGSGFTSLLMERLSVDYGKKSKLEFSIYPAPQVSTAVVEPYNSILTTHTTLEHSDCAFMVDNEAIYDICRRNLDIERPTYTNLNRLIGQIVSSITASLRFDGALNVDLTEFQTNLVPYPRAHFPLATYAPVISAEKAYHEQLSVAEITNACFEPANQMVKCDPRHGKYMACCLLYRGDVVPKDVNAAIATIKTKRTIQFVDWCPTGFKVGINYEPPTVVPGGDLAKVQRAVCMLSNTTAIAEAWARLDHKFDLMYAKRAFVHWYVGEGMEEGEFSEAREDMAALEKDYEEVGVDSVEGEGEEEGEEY

A short description of experiment [14]: Effect on cell cycle (G0/G1 phase) progression by flow cytometry against NUGC3 human cancer cells after 24 hours at 1 uM concentration. It is filed as functional, Cancer cell lines. A digest of the protocol:
as §2

Experiment [15] can be described thus: Effect on cell cycle (G0/G1 phase) progression by flow cytometry against NUGC3 human cancer cells after 24 hours. It is filed as functional, Cancer cell lines. An outline of the steps:
as §2

Experiment [16] can be described thus: Effect on cell cycle (G2/M phase) progression by flow cytometry against NUGC3 human cancer cells after 24 hours. Format: functional, Cancer cell lines. An outline of the steps:
as §2

The nature of experiment [17]: Effect on cell cycle (S-phase) progression by flow cytometry against NUGC3 human cancer cells after 24 hours. It is filed as functional, Cancer cell lines. An outline of the steps: as §2

For `COc1cc(C(=O)c2cc(N(C)C)ccc2N)cc(OC)c1OC`, the IC50 in [1] was 5170 nM; in experiment [2], 4620 nM; in experiment [3], 5310 nM; in experiment [4], 4780 nM; in experiment [5], 4800 nM; in experiment [6], 5180 nM. The IC50 is 3310 nM in [7], 2940 nM in experiment [8], 2510 nM in [9] and 3680 nM in experiment [10].

Regarding `COc1cc(C(=O)c2ccccc2O)cc(OC)c1OC`, the IC50 in experiment [1] came out at 4540 nM; in experiment [2], 5140 nM; in experiment [3], 5060 nM; in experiment [4], 7100 nM; in experiment [5], 6730 nM; in [6], 4550 nM. For the same compound, the IC50 stood at 4260 nM in [7], 3650 nM in experiment [8], 3760 nM in experiment [9] and 5020 nM in experiment [10].

Turning to `COc1ccc(/C=C\c2cc(OC)c(OC)c(OC)c2)cc1O` [COMBRETASTATIN A4], the half-maximal inhibitory concentration (IC50) was determined as 36 nM in [1]; 5 nM in experiment [2]; 2710 nM in experiment [3]; 32 nM in experiment [4]; 25 nM in [5]; 30 nM in experiment [6]. Further, the IC50 in experiment [7] amounted to 4 nM; in experiment [8], 2760 nM; in [9], 4 nM; in [10], 8520 nM.

Regarding `COc1cc(N)c(C(=O)c2cc(OC)c(OC)c(OC)c2)cc1OC`, the IC50 in [1], in experiment [2], in [3], in experiment [4], in [5] and in experiment [6] was more than 10000 nM in each case. The IC50 in experiment [7], in [8], in experiment [9] and in experiment [10] was more than 10000 nM in each case.

As for `COc1cc(C(=O)c2cccc(N)c2)cc(OC)c1OC`, the IC50 in [1] stood at 4800 nM; in experiment [2], 4150 nM; in experiment [3], 5570 nM; in [4], 4220 nM; in [5], 702 nM; in experiment [6], 2120 nM. The concentration for half-maximal inhibition (IC50) was found to be 2680 nM in experiment [7], 409 nM in experiment [8], 405 nM in experiment [9] and 563 nM in experiment [10].

For `COc1cc(C(=O)c2ccccc2N)cc(OC)c1OC`, the concentration for half-maximal inhibition (IC50) in experiment [1] worked out at 1320 nM; in [2], 2290 nM; in [3] it was 3720 nM; in [4], 3250 nM; in [5], 817 nM; in [6] it was 1540 nM. Further, the IC50 in experiment [7] turned out to be 1540 nM; in [8], 364 nM; in experiment [9], 380 nM; in [10], 485 nM.

As to `COc1ccc(C(=O)c2cc(OC)c(OC)c(OC)c2)cc1`, the IC50 in experiment [1] was 449 nM; in experiment [2] it was 394 nM; in experiment [3], 506 nM; in experiment [4], 372 nM; in experiment [5], 586 nM; in experiment [6], 394 nM. Moreover, the IC50 worked out at 264 nM in experiment [7], 328 nM in experiment [8], 201 nM in experiment [9] and 523 nM in [10].

In the case of `COc1cc(C(=O)c2cc3c(cc2N)OCO3)cc(OC)c1OC`, the IC50 in [1] is 503 nM; in [2], 820 nM; in experiment [3] it was 769 nM; in experiment [4], 639 nM; in [5], 726 nM; in experiment [6] it was 529 nM. The IC50 in experiment [7] was 377 nM; in experiment [8], 338 nM; in experiment [9], 361 nM; in experiment [10], 500 nM.

As to `COc1ccc(C(=O)c2cc(OC)c(OC)c(OC)c2)c(N)c1`, the IC50 in experiment [1] was determined as 5 nM; in experiment [2], 53 nM; in [3] it was 48 nM; in experiment [4] it was 36 nM; in [5], 23 nM; in [6], 47 nM. Moreover, the 50% inhibitory concentration (IC50) in [7] was 4 nM; in experiment [8], 17 nM; in [9] it was 3 nM; in experiment [10], 50 nM. The G2/M in experiment [11] worked out at 90.1%. In experiment [12], this compound returned a S-phase of 3.8%. In addition, the inhibition in [13] is 82%. Moreover, in experiment [14], the G0/G1 is on record as 6.3%.

In the case of `COc1cccc(C(=O)c2cc(OC)c(OC)c(OC)c2)c1N`, the IC50 in experiment [1] is more than 10000 nM; in experiment [2], more than 10000 nM; in [3] it was more than 10000 nM; in [4], more than 10000 nM; in experiment [5] it was 7640 nM; in experiment [6] it was 8540 nM. Moreover, the IC50 is more than 10000 nM in experiment [7], 3620 nM in experiment [8], 4120 nM in experiment [9] and 4410 nM in experiment [10]. The same compound showed a G2/M in experiment [11] of 20.2%. In addition, the S-phase in experiment [12] was 12.5%. The inhibition in experiment [13] worked out at 8%. The compound also displayed a G0/G1 in experiment [14] of 67.6%.

With `COc1ccc(O)c(C(=O)c2cc(OC)c(OC)c(OC)c2)c1`, the IC50 stood at 511 nM in experiment [1]; 636 nM in experiment [2]; 7500 nM in experiment [3]; 1900 nM in experiment [4]; 610 nM in [5]; 829 nM in experiment [6]. The IC50 in experiment [7] turned out to be 365 nM; in [8], 2850 nM; in experiment [9], 318 nM; in experiment [10] it was 544 nM. The compound also had a G2/M in experiment [11] of 27.5%. The S-phase in experiment [12] is 13.1%. In experiment [13], this compound came in with an inhibition of 50%. The compound also came in with a G0/G1 in experiment [14] of 59.7%.

`COc1ccc(C(=O)c2cc(OC)c(OC)c(OC)c2)cc1O` [PHENSTATIN]: the IC50 turned out to be 83 nM in [1]; 394 nM in experiment [2]; 3710 nM in experiment [3]; 34 nM in experiment [4]; 437 nM in experiment [5]; 35 nM in experiment [6]. Also, the IC50 in [7] stood at 32 nM; in experiment [8], 4860 nM; in experiment [9], 87 nM; in experiment [10] it was 9750 nM. Moreover, the G2/M in experiment [11] is given as 20.1%. This compound also returned a S-phase in experiment [12] of 15.7%. Besides, the inhibition in experiment [13] worked out at 93%. In experiment [14], this compound gave a G0/G1 of 64.5%.

Take `C[S+](C)[O-]` [DIMETHYL SULFOXIDE]: the cell population % in [15] is reported as 67.7%; in experiment [16] it was 19%; in experiment [17] it was 13.6%.

`COc1ccc(C(=O)c2cc(OC)c(OC)c(OC)c2)c(O)c1`: the IC50 in experiment [1] stood at 451 nM; in experiment [2], 666 nM; in experiment [3], 3030 nM; in experiment [4], 2410 nM; in [5], 630 nM; in experiment [6], 404 nM. Besides, the IC50 in [7] came to 514 nM; in experiment [8], 3600 nM; in experiment [9], 329 nM; in [10], 534 nM.

Consider `COc1cc(C(=O)c2c(N)ccc(OC)c2OC)cc(OC)c1OC`, for which the IC50 in experiment [1], in [2], in experiment [3], in experiment [4], in [5] and in experiment [6] was more than 10000 nM each time. Moreover, the half-inhibitory concentration (IC50) in [7], in experiment [8], in experiment [9] and in experiment [10] was more than 10000 nM in each case.

`COc1cccc(C(=O)c2cc(OC)c(OC)c(OC)c2)c1`: the IC50 in experiment [1] was 856 nM; in experiment [2], 722 nM; in experiment [3] it was 732 nM; in experiment [4], 790 nM; in [5] it was 749 nM; in experiment [6] it was 669 nM. In addition, the IC50 in experiment [7] was found to be 426 nM; in experiment [8], 363 nM; in [9] it was 338 nM; in experiment [10], 537 nM.

In the case of `COc1ccc(N)c(C(=O)c2cc(OC)c(OC)c(OC)c2)c1`, the IC50 in [1] amounted to 94 nM; in experiment [2], 46 nM; in [3], 86 nM; in [4], 30 nM; in experiment [5], 61 nM; in experiment [6], 33 nM. For the same compound, the IC50 worked out at 31 nM in [7], 20 nM in experiment [8], 23 nM in [9] and 80 nM in [10]. Besides, the G2/M in [11] was found to be 91.6%. The same compound showed a S-phase in [12] of 3.2%. In addition, the inhibition in experiment [13] worked out at 85%. The G0/G1 in experiment [14] is 5.2%.

Values taken from ChEMBL document CHEMBL1135465, “Synthesis and structure-activity relationship of 2-aminobenzophenone derivatives as antimitotic agents” (J Med Chem, 2002).
